Data: ChEMBL document CHEMBL1130012 (J Med Chem, 1997)

Key:
Settings in all cases: in vivo, 0.25 h; call rule not given here
Rattus norvegicus [1] = experiment: The Biodistribution of the antagonistic compound along with pretreated atropine (2.5 mg/kg) in male wistar rats after 15 minutes of injection in the red blood cells; Below limit of detection expressed as (body weight-corrected) uptake value; assay type: organism-based
Summary of the method: (§1)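 Same protocol, except the pretreatment was saline containing atropine (0.5 mg/0.5 mL; 2.5 mg/kg) given i.v. 1 min before tail-vein injection of the radioligand (1.85-2.78 MBq in 0.4 mL saline) into pentobarbital-anaesthetized (60 mg/kg) male Wistar rats (240 g). Tissues removed at 15 min and counted ex vivo. Uptake is body-weight-corrected DAR = (cpm/g tissue)/(cpm injected/g body weight).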

Rattus norvegicus [2] = organism: Rattus norvegicus; experiment: The Biodistribution of the antagonistic compound in male wistar rats, after 15 minutes of injection in the lung expressed as (body weight-corrected) uptake value; assay type: organism-based
Rattus norvegicus [3] = organism: Rattus norvegicus; experiment: The Biodistribution of the antagonistic compound in male wistar rats, after 15 minutes of injection in the trachea expressed as (body weight-corrected) uptake value; assay type: organism-based
Rattus norvegicus [4] = organism: Rattus norvegicus; experiment: The Biodistribution of the antagonistic compound in male wistar rats, after 15 minutes of injection in the liver expressed as (body weight-corrected) uptake value; assay type: organism-based
Rattus norvegicus [5] = organism: Rattus norvegicus; experiment: The Biodistribution of the antagonistic compound in male wistar rats, after 15 minutes of injection in the fat expressed as (body weight-corrected) uptake value; assay type: organism-based, Adipose tissue
Rattus norvegicus [6] = experiment: The Biodistribution of the antagonistic compound along with pretreated atropine (2.5 mg/kg) in male wistar rats after 15 minutes of injection in the stomach expressed as (body weight-corrected) uptake value; assay type: organism-based; summary of the method: as §1
Rattus norvegicus [7] = organism: Rattus norvegicus; experiment: The Biodistribution of the antagonistic compound in male wistar rats, after 15 minutes of injection in the kidney expressed as (body weight-corrected) uptake value; assay type: organism-based
Rattus norvegicus [8] = organism: Rattus norvegicus; experiment: The Biodistribution of the antagonistic compound in male wistar rats, after 15 minutes of injection in the spleen expressed as (body weight-corrected) uptake value; assay type: organism-based
Rattus norvegicus [9] = organism: Rattus norvegicus; experiment: The Biodistribution of the antagonistic compound in male wistar rats, after 15 minutes of injection in the stomach expressed as (body weight-corrected) uptake value; assay type: organism-based
Rattus norvegicus [10] = organism: Rattus norvegicus; experiment: The Biodistribution of the antagonistic compound in male wistar rats, after 15 minutes of injection in the submandibular gland expressed as (body weight-corrected) uptake value; assay type: organism-based
Rattus norvegicus [11] = experiment: The Biodistribution of the antagonistic compound along with pretreated atropine (2.5 mg/kg) in male wistar rats after 15 minutes of injection in the liver expressed as (body weight-corrected) uptake value; assay type: organism-based; summary of the method: as §1
Rattus norvegicus [12] = experiment: The Biodistribution of the antagonistic compound along with pretreated atropine (2.5 mg/kg) in male wistar rats after 15 minutes of injection in the pancreas expressed as (body weight-corrected) uptake value; assay type: organism-based; summary of the method: as §1
Rattus norvegicus [13] = experiment: The Biodistribution of the antagonistic compound along with pretreated atropine (2.5 mg/kg) in male wistar rats after 15 minutes of injection in the lung expressed as (body weight-corrected) uptake value; assay type: organism-based; summary of the method: as §1
Rattus norvegicus [14] = experiment: The Biodistribution of the antagonistic compound along with pretreated atropine (2.5 mg/kg) in male wistar rats after 15 minutes of injection in the heart expressed as (body weight-corrected) uptake value; assay type: organism-based; summary of the method: as §1
Rattus norvegicus [15] = experiment: The Biodistribution of the antagonistic compound along with pretreated atropine (2.5 mg/kg) in male wistar rats after 15 minutes of injection in the intestine expressed as (body weight-corrected) uptake value; assay type: organism-based; summary of the method: as §1
Rattus norvegicus [16] = organism: Rattus norvegicus; experiment: The Biodistribution of the antagonistic compound in male wistar rats, after 15 minutes of injection in the plasma expressed as (body weight-corrected) uptake value; assay type: organism-based
Rattus norvegicus [17] = organism: Rattus norvegicus; experiment: The Biodistribution of the antagonistic compound in male wistar rats, after 15 minutes of injection in the pancreas expressed as (body weight-corrected) uptake value; assay type: organism-based
Rattus norvegicus [18] = organism: Rattus norvegicus; experiment: The Biodistribution of the antagonistic compound in male wistar rats, after 15 minutes of injection in the testes expressed as (body weight-corrected) uptake value; assay type: organism-based, Testis
Rattus norvegicus [19] = experiment: The Biodistribution of the antagonistic compound along with pretreated atropine (2.5 mg/kg) in male wistar rats after 15 minutes of injection in the spleen; assay type: organism-based; summary of the method: as §1
Rattus norvegicus [20] = experiment: The Biodistribution of the antagonistic compound along with pretreated atropine (2.5 mg/kg) in male wistar rats after 15 minutes of injection in the plasma expressed as (body weight-corrected) uptake value; assay type: organism-based; summary of the method: as §1
Rattus norvegicus [21] = experiment: The Biodistribution of the antagonistic compound along with pretreated atropine (2.5 mg/kg) in male wistar rats after 15 minutes of injection in the muscle expressed as (body weight-corrected) uptake value; assay type: organism-based, Muscle tissue; summary of the method: as §1
Rattus norvegicus [22] = organism: Rattus norvegicus; experiment: The Biodistribution of the antagonistic compound in male wistar rats, after 15 minutes of injection in the cerebellum expressed as (body weight-corrected) uptake value; Below limit of detection; assay type: organism-based
Rattus norvegicus [23] = organism: Rattus norvegicus; experiment: The Biodistribution of the antagonistic compound in male wistar rats, after 15 minutes of injection in the muscle expressed as (body weight-corrected) uptake value; assay type: organism-based, Muscle tissue
Rattus norvegicus [24] = experiment: The Biodistribution of the antagonistic compound along with pretreated atropine (2.5 mg/kg) in male wistar rats after 15 minutes of injection in the submandibular gland expressed as (body weight-corrected) uptake value; assay type: organism-based; summary of the method: as §1
Rattus norvegicus [25] = organism: Rattus norvegicus; experiment: The Biodistribution of the antagonistic compound in male wistar rats, after 15 minutes of injection in the red blood cells expressed as (body weight-corrected) uptake value; Below limit of detection; assay type: organism-based
Rattus norvegicus [26] = experiment: The Biodistribution of the antagonistic compound along with pretreated atropine (2.5 mg/kg) in male wistar rats after 15 minutes of injection in the cerebellum; Below limit of detection; assay type: organism-based; summary of the method: as §1
Rattus norvegicus [27] = experiment: The Biodistribution of the antagonistic compound along with pretreated atropine (2.5 mg/kg) in male wistar rats after 15 minutes of injection in the testes expressed as (body weight-corrected) uptake value; assay type: organism-based, Testis; summary of the method: as §1
Rattus norvegicus [28] = experiment: The Biodistribution of the antagonistic compound along with pretreated atropine (2.5 mg/kg) in male wistar rats after 15 minutes of injection in the cortex expressed as (body weight-corrected) uptake value; Below limit of detection; assay type: organism-based; summary of the method: as §1
Rattus norvegicus [29] = organism: Rattus norvegicus; experiment: Biodistribution of compound in male wistar rats, after 15 minutes of injection in the bladder expressed as (body weight-corrected) uptake value; assay type: ADME, organism-based, Urinary bladder/Urine
Rattus norvegicus [30] = organism: Rattus norvegicus; experiment: The Biodistribution of the antagonistic compound in male wistar rats, after 15 minutes of injection in the heart; assay type: organism-based
Rattus norvegicus [31] = experiment: The Biodistribution of the antagonistic compound along with pretreated atropine (2.5 mg/kg) in male wistar rats after 15 minutes of injection in the fat expressed as (body weight-corrected) uptake value; assay type: organism-based, Adipose tissue; summary of the method: as §1
Rattus norvegicus [32] = experiment: The Biodistribution of the antagonistic compound along with pretreated atropine (2.5 mg/kg) in male wistar rats after 15 minutes of injection in the bladder; assay type: organism-based, Urinary bladder/Urine; summary of the method: as §1
Rattus norvegicus [33] = experiment: The Biodistribution of the antagonistic compound along with pretreated atropine (2.5 mg/kg) in male wistar rats after 15 minutes of injection in the kidney expressed as (body weight-corrected) uptake value; assay type: organism-based; summary of the method: as §1
Rattus norvegicus [34] = organism: Rattus norvegicus; experiment: The Biodistribution of the antagonistic compound in male wistar rats, after 15 minutes of injection in the cortex expressed as (body weight-corrected) uptake value; Below limit of detection; assay type: organism-based
Rattus norvegicus [35] = organism: Rattus norvegicus; experiment: The Biodistribution of the antagonistic compound in male wistar rats, after 15 minutes of injection in the intestine expressed as (body weight-corrected) uptake value; assay type: organism-based
Rattus norvegicus [36] = experiment: The Biodistribution of the antagonistic compound along with pretreated atropine (2.5 mg/kg) in male wistar rats after 15 minutes of injection in the trachea expressed as (body weight-corrected) uptake value; assay type: organism-based; summary of the method: as §1

Structure (SMILES): C[N+]1(C)CCC(OC(=O)C(O)(c2ccccc2)C2CCCCC2)CC1.[I-] (racemic)
- Uptake value (Rattus norvegicus [1]): Not Active
- Uptake value (Rattus norvegicus [2]): 0.67
- Uptake value (Rattus norvegicus [3]): 0.54
- Uptake value (Rattus norvegicus [4]): 6.27
- Uptake value (Rattus norvegicus [5]): 0.5
- Uptake value (Rattus norvegicus [6]): 0.45
- Uptake value (Rattus norvegicus [7]): 2.48
- Uptake value (Rattus norvegicus [8]): 0.97
- Uptake value (Rattus norvegicus [9]): 1.62
- Uptake value (Rattus norvegicus [10]): 1.68
- Uptake value (Rattus norvegicus [11]): 8.1
- Uptake value (Rattus norvegicus [12]): 0.34
- Uptake value (Rattus norvegicus [13]): 0.14
- Uptake value (Rattus norvegicus [14]): 0.16
- Uptake value (Rattus norvegicus [15]): 1.1
- Uptake value (Rattus norvegicus [16]): 0.14
- Uptake value (Rattus norvegicus [17]): 1.97
- Uptake value (Rattus norvegicus [18]): 0.07
- Uptake value (Rattus norvegicus [19]): 0.18
- Uptake value (Rattus norvegicus [20]): 0.13
- Uptake value (Rattus norvegicus [21]): 0.07
- Uptake value (Rattus norvegicus [22]): Not Active
- Uptake value (Rattus norvegicus [23]): 0.08
- Uptake value (Rattus norvegicus [24]): 0.2
- Uptake value (Rattus norvegicus [25]): Not Active
- Uptake value (Rattus norvegicus [26]): Not Active
- Uptake value (Rattus norvegicus [27]): 0.11
- Uptake value (Rattus norvegicus [28]): Not Active
- Uptake value (Rattus norvegicus [29]): 4.71
- Uptake value (Rattus norvegicus [30]): 8.45
- Uptake value (Rattus norvegicus [31]): 0.23
- Uptake value (Rattus norvegicus [32]): 9.72
- Uptake value (Rattus norvegicus [33]): 1.49
- Uptake value (Rattus norvegicus [34]): Not Active
- Uptake value (Rattus norvegicus [35]): 3.39
- Uptake value (Rattus norvegicus [36]): 0.24
